# Laboratory results from ChEMBL document CHEMBL3997782, “Methoxylated 2'-hydroxychalcones as antiparasitic hit compounds” (Eur J Med Chem, 2017).
# Assays:
# [1] = Selectivity index, ratio of CC50 for human THP1 cells to EC50 for anti-parasitic activity against Leishmania infantum amastigotes infected in human THP1 cells; format: toxicity, cell-based; conditions: THP-1 cells, read-out: Ratio CC50/EC50
# How it was run: (§1)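 SI = CC50 in PMA-differentiated THP-1 macrophages (MTT) divided by the antiparasitic EC50.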
# [2] = biological target: CYP2C19 (Homo sapiens, UniProt P33261); assay: Inhibition of human CYP2C19 expressed in baculovirus-infected insect cells at 10 uM using Luciferin-H EGE as substrate in presence of NADPH by P450-Glo luminescence assay relative to control; format: ADME; conditions: probe Luciferin-H EGE
# How it was run: (§2)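 CYP enzymes as microsomal preparations from baculovirus-infected insect cells, run on the P450-Glo luminogenic substrate platform. A fall in light output indicates inhibition.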
# [3] = Lipophilicity, log P of the compound; format: physicochemical; conditions: octanol/water
# [4] = Cytotoxicity against human […] cells assessed as cell growth at 10 uM by Cell titer-Glo assay relative to control; format: cell-based; conditions: WI-38 cells, read-out: Activity
# How it was run: (§3)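 A549 and WI-38 cells grown in DMEM with 10% v/v FCS, streptomycin 100 µg/ml and penicillin G 100 U/ml. Cell number read as cellular ATP by CellTiter-Glo luminescence. Growth 60–100% scored non-cytotoxic, 0–60% cytostatic, below 0 cytotoxic.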
# [5] = biological target: hERG (KCNH2) (Homo sapiens, UniProt Q12809); assay: Inhibition of human ERG at 10 uM by Tracer Red dye based fluorescence polarization assay relative to control; conditions: probe Tracer Red dye
# [6] = tested on: Leishmania infantum; assay: Anti-parasitic activity against Leishmania infantum amastigotes infected in human THP1 cells at 50 uM after 5 days by Giemsa staining based assay relative to control; format: functional, cell-based; conditions: THP-1, 120 h
# How it was run: (§4)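 Intracellular L. infantum amastigotes in host cells, imaged by high-content automated imaging. Host cell number, infected cells and parasites per infected cell were counted. Infection Ratio = infected cells / total cells.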
# [7] = biological target: T1, CYP1A2 (Homo sapiens, UniProt P05177); assay: Inhibition of human CYP1A2 expressed in baculovirus-infected insect cells at 10 uM using Luciferin-1A2 as substrate in presence of NADPH by P450-Glo luminescence assay relative to control; format: ADME; conditions: probe Luciferin-1A2; how it was run: as §2
# T1 sequence (P05177 whole entry): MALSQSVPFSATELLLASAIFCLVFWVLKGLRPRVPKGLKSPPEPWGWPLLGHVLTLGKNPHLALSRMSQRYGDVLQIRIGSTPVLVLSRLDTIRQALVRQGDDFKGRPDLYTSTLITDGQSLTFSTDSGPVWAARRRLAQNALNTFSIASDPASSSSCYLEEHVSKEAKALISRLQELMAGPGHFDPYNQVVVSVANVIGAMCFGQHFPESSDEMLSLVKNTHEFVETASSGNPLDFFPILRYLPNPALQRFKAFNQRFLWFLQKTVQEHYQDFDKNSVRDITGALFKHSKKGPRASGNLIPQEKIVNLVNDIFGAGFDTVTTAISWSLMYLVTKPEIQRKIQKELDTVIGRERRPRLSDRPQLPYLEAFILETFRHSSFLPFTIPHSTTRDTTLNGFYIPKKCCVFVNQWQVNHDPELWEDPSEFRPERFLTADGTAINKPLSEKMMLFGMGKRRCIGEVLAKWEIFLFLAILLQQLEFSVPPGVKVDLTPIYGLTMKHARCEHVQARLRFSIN
# [8] = tested on: Trypanosoma cruzi; assay: Anti-parasitic activity against Trypanosoma cruzi Y promastigotes infected in HG39 cells by qPCR analysis; format: functional, cell-based; conditions: in the assay text read “trypomastigotes” for “promastigotes”
# How it was run: (§5)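 Confluent HG39 cells (3 x 10^6 per well) infected at a 1:1 ratio with blood-derived T. cruzi Y strain trypomastigotes. Growth inhibition was read as parasite gDNA by TaqMan probe-based quantitative real-time PCR.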
# [9] = tested on: Trypanosoma cruzi; assay: Anti-parasitic activity against Trypanosoma cruzi Y promastigotes infected in HG39 cells at 10 uM by qPCR analysis relative to control; format: functional, cell-based; conditions: in the assay text read “trypomastigotes” for “promastigotes”; how it was run: as §5
# [10] = biological target: CYP2D6 (Homo sapiens, UniProt P10635); assay: Inhibition of human CYP2D6 expressed in baculovirus-infected insect cells at 10 uM using Luciferin-ME EGE as substrate in presence of NADPH by P450-Glo luminescence assay relative to control; format: ADME; conditions: probe Luciferin-ME EGE; how it was run: as §2
# [11] = biological target: Aurora kinase B (Homo sapiens, UniProt Q96GD4); assay: Inhibition of N-terminal-GST-tagged recombinant full length human Aurora B expressed in baculovirus infected Sf9 cells at 10 uM using native Swine Myelin Basic Protein as substrate measured after 60 mins by ADP-Glo assay relative to control; conditions: probe native Swine Myelin Basic Protein
# How it was run: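 Aurora B kinase activity measured by ADP-Glo, which detects ADP formed through a coupled luciferase luminescence read-out.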
# [12] = biological target: CYP3A4 (Homo sapiens, UniProt P08684); assay: Inhibition of human CYP3A4 expressed in baculovirus-infected insect cells at 10 uM using Luciferin-PFBE as substrate in presence of NADPH by P450-Glo luminescence assay relative to control; format: ADME; conditions: probe Luciferin-PFBE
# [13] = Cytotoxicity against human THP1 cells by MTT assay; format: cell-based; conditions: THP-1 cells
# How it was run: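 THP-1 cells differentiated to macrophages with PMA, viability read by colorimetric MTT. CC50 and NOAEL are the arithmetic mean of at least two independent determinations, each run in triplicate.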
# [14] = tested on: Leishmania infantum; assay: Anti-parasitic activity against Leishmania infantum amastigotes infected in human THP1 cells after 5 days by Giemsa staining based assay; format: functional, cell-based; conditions: THP-1, 120 h; how it was run: as §4
# [15] = Cytotoxicity against human A549 cells assessed as cell growth at 10 uM by Cell titer-Glo assay relative to control; format: cell-based; conditions: read-out: Activity; how it was run: as §3
# [16] = biological target: CYP2C9 (Homo sapiens, UniProt P11712); assay: Inhibition of human CYP2C9 expressed in baculovirus-infected insect cells at 10 uM using Luciferin-H as substrate in presence of NADPH by P450-Glo luminescence assay relative to control; conditions: probe Luciferin-H
# [17] = tested on: 786-0; assay: Mitochondrial toxicity in human 786-O cells at 10 uM by mitotracker red chloromethyl-Xrosamine staining based-uptake method relative to control; format: cell-based; conditions: 786-0, 10 µM
# How it was run: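 786-O renal carcinoma cells kept in RPMI-1640 with 2 mM glutamine, 10% v/v FCS, streptomycin 100 µg/ml and penicillin G 100 U/ml. Mitochondrial toxicity monitored by MitoTracker Red CMXRos uptake with high-content imaging.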
# [18] = tested on: Trypanosoma brucei brucei; assay: Anti-parasitic activity against bloodstream form of Trypanosoma brucei brucei Lister 427 after 72 hrs by resazurin-based assay; format: functional; conditions: Lister 427, 72 h
# How it was run: (§6)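 Bloodstream-form T. brucei, modified resazurin-based viability assay. EC50 is the arithmetic mean of at least two independent determinations, each run in triplicate.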
# [19] = Selectivity index, ratio of CC50 for human THP1 cells to EC50 for anti-parasitic activity against bloodstream form of Trypanosoma brucei brucei Lister 427; format: toxicity; conditions: THP-1 cells, read-out: Ratio CC50/EC50; how it was run: as §1
# [20] = tested on: Trypanosoma brucei brucei; assay: Anti-parasitic activity against bloodstream form of Trypanosoma brucei brucei Lister 427 at 10 uM after 72 hrs by resazurin-based assay relative to control; format: functional; conditions: Lister 427, 72 h; how it was run: as §6
# [21] = tested on: Trypanosoma brucei; assay: Anti-parasitic activity against Trypanosoma brucei 427; format: functional
# [22] = biological target: T2, Cytochrome P450 1A2 (Homo sapiens, UniProt P05177); assay: Inhibition of human CYP1A2 expressed in baculovirus-infected insect cells using Luciferin-1A2 as substrate in presence of NADPH by P450-Glo luminescence assay; format: ADME; how it was run: as §2
# T2 sequence (P05177 whole entry): T1 sequence (P05177 whole entry)
# [23] = biological target: Cytochrome P450 2D6 (Homo sapiens, UniProt P10635); assay: Inhibition of human CYP2D6 expressed in baculovirus-infected insect cells using Luciferin-ME EGE as substrate in presence of NADPH by P450-Glo luminescence assay; format: ADME; how it was run: as §2
# [24] = Cytotoxicity against human A549 cells assessed as cell growth by Cell titer-Glo assay; format: cell-based; how it was run: as §3
# [25] = biological target: Cytochrome P450 2C19 (Homo sapiens, UniProt P33261); assay: Inhibition of human CYP2C19 expressed in baculovirus-infected insect cells using Luciferin-H EGE as substrate in presence of NADPH by P450-Glo luminescence assay; format: ADME; how it was run: as §2
# Sequence of Cytochrome P450 2C19 (P33261 whole entry): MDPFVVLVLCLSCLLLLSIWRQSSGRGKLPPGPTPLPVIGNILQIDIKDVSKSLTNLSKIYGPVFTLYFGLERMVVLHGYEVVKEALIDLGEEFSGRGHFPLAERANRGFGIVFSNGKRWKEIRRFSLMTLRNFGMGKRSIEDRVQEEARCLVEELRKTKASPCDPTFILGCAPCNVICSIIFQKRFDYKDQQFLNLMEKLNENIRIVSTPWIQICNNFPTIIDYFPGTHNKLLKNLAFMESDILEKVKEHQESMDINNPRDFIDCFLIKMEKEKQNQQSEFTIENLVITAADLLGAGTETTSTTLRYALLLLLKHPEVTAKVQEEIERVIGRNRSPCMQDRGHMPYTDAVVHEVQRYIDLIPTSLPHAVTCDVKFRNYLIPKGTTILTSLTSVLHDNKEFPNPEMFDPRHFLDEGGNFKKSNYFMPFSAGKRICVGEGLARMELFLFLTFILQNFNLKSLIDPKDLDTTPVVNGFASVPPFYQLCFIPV
# Sequence of CYP2C19 (P33261 whole entry): as above
# Sequence of Aurora kinase B (Q96GD4 whole entry): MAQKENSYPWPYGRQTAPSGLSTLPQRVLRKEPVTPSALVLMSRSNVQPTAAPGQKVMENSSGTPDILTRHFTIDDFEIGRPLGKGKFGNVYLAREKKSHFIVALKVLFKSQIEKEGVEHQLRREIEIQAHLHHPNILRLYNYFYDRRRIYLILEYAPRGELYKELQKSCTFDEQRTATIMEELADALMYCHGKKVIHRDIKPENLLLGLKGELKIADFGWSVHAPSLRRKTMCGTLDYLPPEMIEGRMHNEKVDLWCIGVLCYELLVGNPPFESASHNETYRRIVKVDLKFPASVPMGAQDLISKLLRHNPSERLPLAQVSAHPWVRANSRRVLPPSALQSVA
# Sequence of hERG (KCNH2) (Q12809 whole entry): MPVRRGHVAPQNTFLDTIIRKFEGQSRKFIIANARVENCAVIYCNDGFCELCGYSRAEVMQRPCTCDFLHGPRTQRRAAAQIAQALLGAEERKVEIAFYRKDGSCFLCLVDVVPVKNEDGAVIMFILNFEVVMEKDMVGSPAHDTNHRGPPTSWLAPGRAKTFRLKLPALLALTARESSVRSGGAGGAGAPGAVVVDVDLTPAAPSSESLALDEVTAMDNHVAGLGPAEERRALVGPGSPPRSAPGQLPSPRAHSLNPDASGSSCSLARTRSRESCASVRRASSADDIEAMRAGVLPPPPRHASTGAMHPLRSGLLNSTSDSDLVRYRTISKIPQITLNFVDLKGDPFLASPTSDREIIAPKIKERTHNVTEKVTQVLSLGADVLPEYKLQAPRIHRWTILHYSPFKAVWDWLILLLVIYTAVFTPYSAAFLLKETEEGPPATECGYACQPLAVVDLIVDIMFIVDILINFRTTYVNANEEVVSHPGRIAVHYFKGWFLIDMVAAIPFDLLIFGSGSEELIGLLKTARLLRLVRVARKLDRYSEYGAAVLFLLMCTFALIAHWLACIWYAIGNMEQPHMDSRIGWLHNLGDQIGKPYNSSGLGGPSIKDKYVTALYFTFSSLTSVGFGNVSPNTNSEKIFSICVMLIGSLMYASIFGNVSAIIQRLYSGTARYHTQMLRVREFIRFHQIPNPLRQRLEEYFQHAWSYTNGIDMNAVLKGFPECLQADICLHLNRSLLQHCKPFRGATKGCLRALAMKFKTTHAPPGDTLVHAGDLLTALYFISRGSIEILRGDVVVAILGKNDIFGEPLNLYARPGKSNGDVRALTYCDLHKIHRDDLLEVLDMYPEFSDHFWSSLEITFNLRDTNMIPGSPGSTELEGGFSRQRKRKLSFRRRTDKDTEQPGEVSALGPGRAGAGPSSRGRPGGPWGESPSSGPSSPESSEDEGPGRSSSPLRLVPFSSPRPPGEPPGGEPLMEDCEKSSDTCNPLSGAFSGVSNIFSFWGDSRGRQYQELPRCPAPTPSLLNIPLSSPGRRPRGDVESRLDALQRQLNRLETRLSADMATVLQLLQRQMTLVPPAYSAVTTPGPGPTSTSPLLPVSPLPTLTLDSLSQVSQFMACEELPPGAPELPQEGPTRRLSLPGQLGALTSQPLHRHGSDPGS
# Sequence of CYP2C9 (P11712 whole entry): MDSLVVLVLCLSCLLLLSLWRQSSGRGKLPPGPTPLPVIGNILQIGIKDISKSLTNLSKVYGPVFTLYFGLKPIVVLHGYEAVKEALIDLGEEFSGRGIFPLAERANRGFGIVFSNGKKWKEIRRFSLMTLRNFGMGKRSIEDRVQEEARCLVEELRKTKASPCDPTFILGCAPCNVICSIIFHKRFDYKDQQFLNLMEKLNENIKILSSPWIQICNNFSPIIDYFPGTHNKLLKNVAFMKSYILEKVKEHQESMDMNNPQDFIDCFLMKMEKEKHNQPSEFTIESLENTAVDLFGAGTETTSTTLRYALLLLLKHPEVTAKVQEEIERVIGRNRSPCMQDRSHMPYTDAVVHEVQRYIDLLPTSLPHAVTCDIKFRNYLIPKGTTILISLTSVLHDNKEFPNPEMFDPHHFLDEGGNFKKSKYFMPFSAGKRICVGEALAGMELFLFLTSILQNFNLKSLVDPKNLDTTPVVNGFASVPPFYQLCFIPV
# Sequence of CYP3A4 (P08684 whole entry): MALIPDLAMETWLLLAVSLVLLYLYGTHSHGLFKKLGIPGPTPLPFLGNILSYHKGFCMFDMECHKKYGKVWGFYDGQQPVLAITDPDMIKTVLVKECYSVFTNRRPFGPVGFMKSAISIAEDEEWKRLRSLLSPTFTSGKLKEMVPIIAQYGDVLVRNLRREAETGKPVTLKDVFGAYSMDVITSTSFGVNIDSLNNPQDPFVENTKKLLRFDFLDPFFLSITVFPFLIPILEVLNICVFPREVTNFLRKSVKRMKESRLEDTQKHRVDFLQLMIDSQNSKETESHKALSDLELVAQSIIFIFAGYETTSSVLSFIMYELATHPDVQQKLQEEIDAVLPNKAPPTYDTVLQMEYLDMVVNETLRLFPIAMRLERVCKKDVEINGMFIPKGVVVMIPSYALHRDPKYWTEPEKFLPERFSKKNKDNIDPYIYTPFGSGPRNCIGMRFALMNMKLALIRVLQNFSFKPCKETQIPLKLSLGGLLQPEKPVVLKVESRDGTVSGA
# Sequence of CYP2D6 (P10635 whole entry): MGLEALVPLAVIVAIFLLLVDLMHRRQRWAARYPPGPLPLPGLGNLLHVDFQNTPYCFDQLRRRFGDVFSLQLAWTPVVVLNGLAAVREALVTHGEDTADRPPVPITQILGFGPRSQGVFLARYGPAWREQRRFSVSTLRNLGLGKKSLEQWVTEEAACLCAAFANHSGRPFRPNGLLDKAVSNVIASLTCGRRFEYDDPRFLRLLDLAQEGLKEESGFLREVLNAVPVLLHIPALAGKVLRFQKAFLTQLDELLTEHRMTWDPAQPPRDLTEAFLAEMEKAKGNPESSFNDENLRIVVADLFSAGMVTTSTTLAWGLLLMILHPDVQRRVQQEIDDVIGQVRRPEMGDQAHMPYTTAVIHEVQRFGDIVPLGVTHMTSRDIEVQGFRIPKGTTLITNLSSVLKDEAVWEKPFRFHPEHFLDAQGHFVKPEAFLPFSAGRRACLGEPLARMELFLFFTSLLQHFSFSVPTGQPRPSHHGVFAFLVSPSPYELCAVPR
# Sequence of Cytochrome P450 2D6 (P10635 whole entry): as above
SMILES,inhibition at 10 µM [2] [%],logP [3],inhibition at 10 µM [7] [%],inhibition at 10 µM [10] [%],"inhibition at 1 h, 10 µM [11] [%]",inhibition at 10 µM [12] [%],EC50 [14] [µM],inhibition at 10 µM [16] [%],EC50 [18] [µM],selectivity ratio [1],viability at 10 µM [4] [%],inhibition at 10 µM [5] [%],inhibition at 50 µM [6] [%],inhibition at 10 µM [9] [%],CC50 [13] [µM],viability at 10 µM [15] [%],Activity [17] [%],selectivity ratio [19],inhibition at 10 µM [20] [%],also measured
COc1ccc(O)c(C(=O)/C=C/c2cc(OC)c(OC)c(OC)c2)c1,84.6,3.47,13.3,88.3,-8.1,-3.1,42.4,60.9,4.4,> 1,73.9,9.5,43,1,> 25,108,-6.4,≥ 6,100,
COc1cc(O)c(C(=O)/C=C/c2cc(OC)c(OC)c(OC)c2)cc1OC,75.7,3.5,-3.1,-24.9,-4.2,18.7,22.2,27,7.4,> 2,88.5,7.1,88,0,> 25,115,10,≥ 3,91,
N=C(N)c1ccc(OCCCCCOc2ccc(C(=N)N)cc2)cc1 [PENTAMIDINE],,,,,,,,,0.00155,,,,,,,,,,,IC50 [22]: > 100 µM; IC50 [23]: 24.8 µM; GI50 [24]: > 100 µM; IC50 [25]: > 100 µM

# More lines, main results first:
inhibition at 10 µM [2] [%],logP [3],inhibition at 10 µM [7] [%],inhibition at 10 µM [10] [%],"inhibition at 1 h, 10 µM [11] [%]",inhibition at 10 µM [12] [%],EC50 [14] [µM],inhibition at 10 µM [16] [%],EC50 [18] [µM],SMILES,selectivity ratio [1],viability at 10 µM [4] [%],inhibition at 10 µM [5] [%],inhibition at 50 µM [6] [%],inhibition at 10 µM [9] [%],CC50 [13] [µM],viability at 10 µM [15] [%],Activity [17] [%],selectivity ratio [19],inhibition at 10 µM [20] [%],also measured
67.5,3.49,1.2,65.1,-23.6,-10,30.6,57.6,,COc1ccc(C(=O)/C=C/c2cc(OC)c(OC)c(OC)c2)c(O)c1,> 1.6,78.1,34.7,71,60,> 100,127,1.1,,,EC50 [8]: < 10 µM
,3.9,,,,,,,,COc1cc(O)c(C(=O)/C=C/c2ccccc2)c(OC)c1 [FLAVOKAWAIN B],,,,,,,,,,,EC50 [21]: 6.2 µM
